Compound activity (PubChem)
Most compounds without a hit are left out; they make up all but 1.9% or so of the library.
RAD54 inh: blocks human RAD54 Holliday junction branch migration; FAM/BHQ fluorescence; inhibition, % at 10.4 µM; AID 602329; actives 0.14% (n = 360,000); Q92698;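 active means mean normalized replicate activity at least 40 and at least half of replicates scoring 40 or more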;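 further: inhibitors cause a drop in the FAM fluorescence signal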
RAD52 inh: RAD52 (human) annealing inhibition. recombinant RAD52 DNA annealing, FRET fluorescence. P43351. actives 0.46% (n = 360,000). inhibition, % at 18.7 µM;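 active means every replicate showing at least 50% inhibition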
Target sequence (P43351 whole entry, looked up): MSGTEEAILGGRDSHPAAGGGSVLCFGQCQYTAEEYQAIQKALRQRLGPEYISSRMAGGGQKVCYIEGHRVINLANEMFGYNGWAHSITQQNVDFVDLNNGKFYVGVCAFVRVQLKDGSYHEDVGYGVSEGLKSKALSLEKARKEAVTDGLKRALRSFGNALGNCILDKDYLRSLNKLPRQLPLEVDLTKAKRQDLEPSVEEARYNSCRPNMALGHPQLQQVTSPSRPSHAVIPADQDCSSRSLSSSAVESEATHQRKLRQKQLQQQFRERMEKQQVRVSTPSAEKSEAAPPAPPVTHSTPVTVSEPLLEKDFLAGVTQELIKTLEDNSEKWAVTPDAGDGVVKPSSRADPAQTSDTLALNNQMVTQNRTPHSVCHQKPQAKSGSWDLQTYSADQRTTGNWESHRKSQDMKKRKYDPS
PglD DTNB: inhibitors of Campylobacter jejuni PglD acetyltransferase. inhibition, % at 12.5 µM. purified PglD enzyme, DTNB colorimetric CoA detection. AID 602405. actives 0.098% (n = 360,000); in the data active means inhibition above about 16%, passing the limit was not always enough
Cneo AK release: causes C. neoformans cell lysis | lysis activity, % at 15 µM | adenylate kinase release luminescence, 4 h; normalised: neutral wells 0, clomiphene wells 100 | actives 0.2% (n = 360,000) | AID 651654;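 active means mean lysis activity across replicates of at least 80%, whatever share of replicates individually reach that level; inactive means mean lysis activity below 80%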
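read-out = cell lysis signal | test system = log-phase Cryptococcus neoformans yeast cells | input = cells at 5 × 10^6 per mL | medium = fresh YPD growth medium | signal = luminescent adenylate kinase detection reagent | timing = 4 h at 37 °C static, read 1 h later | dosing = single dose | controls = Clomiphene as positive lysis control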
Ecoli rRNA inh: inhibitors of bacterial rRNA selective over humanized ribosomes. E. coli WT GFP vs humanized-ribosome RFP mutants, fluorescence, 24 h; active compounds read low; DMSO median 0, no signal -100. actives 1.6% (n = 350,000). AID 720706. GFP signal change (wild-type ribosome), % (test concentration not listed);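 active means significant combined selectivity score with lowered wild-type GFP, culture density cut under 30%, mutant RFP and density less affected; inactive means any of these conditions unmet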
DNA binder FP: DNA binding artifact in RAD52 counter-screen. shares compounds with RAD52 inh. Salmon sperm DNA/acridine orange FP displacement. AC50, µM. actives 8% (n = 1,000);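 active means fitted half-maximal concentration for signal loss at or below twice the highest dose tested, in every separate run, actives reach about 64 µM in these data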
Of the large screens only hits and unclear results are named; the others gave an inactive call (follow-up assays come after a bar, where shown); ! = not confirmed by another sample.

CCN1CCN(c2ccc(N=Cc3ccccc3O)cc2)CC1	RAD52 inh 99 (no result: RAD54 inh, PglD DTNB, Cneo AK release) | DNA binder FP inactive
CCOC(=O)CSc1nc2ccc(N)cc2s1	none (no result: RAD52 inh, Ecoli rRNA inh)
COc1ccc(/C=C2\Sc3ccc(C(=O)NCCCN4CCCC4)cc3N(C)C2=O)cc1OC	RAD52 inh 66.2 | DNA binder FP inactive
NCCNCCNCCN	RAD52 inh 94 (no result: Ecoli rRNA inh) | DNA binder FP inactive
Cc1c(CCC(=O)NCCC(=O)O)c(=O)oc2cc3occ(-c4ccccc4)c3cc12	none
C[C@@H]1CN([C@@H](C)CO)C(=O)Cc2cc(NC(=O)Nc3ccc4c(c3)OCO4)ccc2O[C@@H]1CN(C)S(=O)(=O)c1ccccc1	none (no result: RAD54 inh, PglD DTNB, Cneo AK release)
O=C1CCN(Cc2ccccc2)C(=O)N1	none
CN(C)c1ccc(NC(=O)CN2CCC(NC(=O)C3CCCCC3)CC2)cc1	RAD52 inh 72 (no result: RAD54 inh, PglD DTNB, Cneo AK release) | DNA binder FP inactive
COc1ccc(NC(=O)Nc2ccc3c(c2)C(=O)N([C@@H](C)CO)C[C@@H](C)[C@H](CN(C)Cc2ccc(-c4ccccc4)cc2)O3)cc1	none
COc1cccc(-c2nc(C(=O)NCCCN3CCOCC3)cc3c2[nH]c2ccccc23)c1	RAD52 inh 59 (no result: Ecoli rRNA inh) | DNA binder FP inactive
COc1ccc(Nc2nc(N)nc(CSC(=S)N3CCCCC3)n2)cc1	none
Nc1ccn([C@@H]2O[C@H](CNCc3cccc4c3sc3ccccc34)[C@@H](O)[C@H]2O)c(=O)n1	RAD52 inh 53.6 (no result: Ecoli rRNA inh) | DNA binder FP inactive
O=C1Nc2cc(C(=O)NCCCN3CCCC3)ccc2S/C1=C\c1ccccc1	RAD52 inh 84.2 | DNA binder FP inactive
COC(=O)C1=C(C)N(Cc2ccc(F)cc2)C(=S)NC1c1cccc(F)c1 (stereo not given)	none (no result: RAD54 inh, PglD DTNB, Cneo AK release)
O=C1C=C(c2ccc3c(c2)OCO3)C[C@@H](c2ccc3c(c2)OCO3)C1	none
CCCCCCCCCCCCCCCC[n+]1ccc(C(N)=O)cc1	none (no result: RAD52 inh, Ecoli rRNA inh)
Cc1cc(C)c2c(=N)c3ccccc3n(CCCCCCCCn3c4ccccc4c(=N)c4c(C)cc(C)nc43)c2n1	RAD52 inh 67 (no result: RAD54 inh, PglD DTNB, Cneo AK release) | DNA binder FP 16µM
COc1ccc2c3c([nH]c2c1)[C@H](CO)N(Cc1cccnc1)CC31CN(C(=O)c2cccnc2)C1	none (no result: RAD54 inh, RAD52 inh, PglD DTNB, Cneo AK release)
CCN1CCN(CCNC(=O)c2ccc(/C=C3/Sc4ccccc4N(Cc4ccccc4C)C3=O)cc2)CC1	RAD52 inh 55 | DNA binder FP inactive
CN1C(=O)/C(=C/c2ccccc2OCc2cccc(F)c2)N(C)C1=S	none (no result: RAD52 inh, Ecoli rRNA inh)
CCN(CC)CCNc1ncnc2c1sc1nc(N3CCCC3)c3c(c12)CC(C)(C)OC3	RAD52 inh 79 (no result: RAD54 inh, PglD DTNB, Cneo AK release) | DNA binder FP inactive
Oc1ccc2sc(-c3ccccc3O)c(-c3ccc(OCCN4CCCCC4)cc3)c2c1	RAD52 inh 68.4 (no result: RAD54 inh, PglD DTNB, Cneo AK release) | DNA binder FP inactive
CCOC(=O)c1c(NC(=O)C[n+]2ccc(Cc3ccccc3)cc2)sc(C)c1C	RAD52 inh 50 (no result: RAD54 inh, PglD DTNB, Cneo AK release) | DNA binder FP inactive
CCOc1ccc(CCN2C(=S)N([C@@H](CC(C)C)CN3CCCC3CN3C(=S)NC[C@@H]3Cc3ccc(O)cc3)C[C@@H]2Cc2ccc(O)cc2)cc1 (stereo not given in full)	RAD52 inh 79.0 | DNA binder FP inactive
COc1ccc(NC(=O)Nc2ccc3c(c2)C(=O)N([C@@H](C)CO)C[C@H](C)[C@H](CN(C)C(=O)NC2CCCCC2)O3)cc1	none
CCCNC(=O)N1CC2(CN(S(=O)(=O)c3ccc(OC)cc3)C2)c2c(n(C)c3cc(OC)ccc23)[C@H]1CO	none (no result: RAD54 inh, PglD DTNB, Cneo AK release)
CN(C)CCNC(=O)c1cccc(-c2cc(NC=O)c3ncc(-c4cccc(C(F)(F)F)c4)n3c2)c1	RAD52 inh 74 | DNA binder FP inactive
O=C(c1ccncc1)N1CC2(C1)[C@@H](c1ccccc1)[C@@H](CO)N2CC1CCCC1	none (no result: RAD54 inh, PglD DTNB, Cneo AK release)
CC[C@H](C)Cc1cn([C@@H](CCCCN)C(=O)NCCCCCCCCCCC(=O)N2CCNCC2)nn1	RAD52 inh 77 | DNA binder FP inactive
COCC#Cc1cnc2c(c1)C(=O)N([C@@H](C)CO)C[C@H](C)[C@@H](CN(C)C(=O)C1CCCCC1)O2	none
CN(C)CCNC(=O)c1cccc2[nH]c(-c3ccncc3)nc12	RAD52 inh 50 (no result: RAD54 inh, PglD DTNB, Cneo AK release) | DNA binder FP 52µM
CN(C)C(=O)[C@@]1(Cc2ccccc2)COC(c2ccc(OCCCO)cc2)=N1	none (no result: Ecoli rRNA inh)
NC1=NC[C@H](Cc2ccc(O)cc2)N1CCC12CC3CC(CC(C3)C1)C2	RAD52 inh 52.8 | DNA binder FP inactive
C[C@@H]1CN([C@H](C)CO)S(=O)(=O)c2ccc(-c3cccnc3)cc2O[C@H]1CN(C)C(=O)c1cccc(F)c1	none
COc1ccc(OC)c2sc(N(CCN(C)C)C(=O)/C=C/c3cccs3)nc12	RAD54 inh 89.6, RAD52 inh 101.1 | DNA binder FP inactive
COc1ccc2c(c1OC)c(=O)n1c3ccc(OC(C)C(=O)NCCN4CCOCC4)cc3c3ccnc2c31 (stereo not given)	RAD54 inh 97.3, RAD52 inh 66.2 | DNA binder FP inconclusive
CS(=O)(=O)N1CCc2cc(C(=O)Nc3ccc(Cl)cc3)ccc21	none
